Screening data deposited in PubChem by several laboratories.
In the library only some 2.3% were active in any assay of this set; here they are far more common.
NPY Y1 blocker: NPY-Y1 receptor antagonists, primary screen, cell-based | Neuropeptide Y receptor type 1 (Homo sapiens), P25929 | HEK293-CNG Y1 cells, membrane potential fluorescence; NPY at EC95, then isoproterenol | inhibition, % at 3.6 µM | 200,000 compounds, 1% hits | AID 1040, 2008;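 active = inhibition above the campaign mean inhibition of all tested compounds plus 3 SD, cut at about 20% in these data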;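 note: 0% = DMSO wells given NPY plus isoproterenol and 100% = isoproterenol alone without NPY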
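System: HEK293 cells with Y1 receptor plus CNG channel / Probe or stimulus: NPY 25 nM then isoproterenol 1 µM plus Ro 20-1724 25 µM / Compound: one concentration, 3.6 µM, in 0.4% DMSO / Schedule: compound incubation 1 h at room temperature, readout 45 min post-stimulation / Measured by: membrane potential fluorescence / Read-out: % inhibition of NPY effect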
TbHK1 inh: Trypanosoma brucei hexokinase 1 inhibitors, primary screen, biochemical, G6PDH-coupled NADH absorbance, MLSCN library; hexokinase 1 [Trypanosoma brucei]; recombinant TbHK1, G6PDH-coupled NADH A340; inhibition, % at 10 µM; 220,000 compounds, 0.11% hits; AID 1430, 2008;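 active = inhibition of 50% or more in the single-dose primary screen; inactive = inhibition below 50%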
NPY1 pot ag: NPY-Y1 receptor potentiators or agonists, primary screen, cell-based; Neuropeptide Y receptor type 1 (Homo sapiens), P25929; NPY-Y1 expressing cells, potentiator/agonist activation; activation, % at 3.6 µM; 220,000 compounds, 0.37% hits; in the data active = activation above about 33%, passing the limit was not always enough;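 note: cells stimulated with NPY at EC10 then isoproterenol at EC100; 0% = low agonist plus stimulus and 100% = saturating agonist plus stimulus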
NPY-Y2 antag: NPY-Y2 receptor antagonists, primary screen, cell-based; Neuropeptide Y receptor type 2 (Homo sapiens), P49146; NPY-Y2 expressing cells, antagonist mode; inhibition, % at 2.7 µM; 140,000 compounds, 0.99% hits; AID 793, 2007; in the data active = inhibition above about 17%;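 note: 0% = vehicle with agonist challenge and 100% = reference antagonist with challenge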
Target sequence (P49146 whole entry, looked up): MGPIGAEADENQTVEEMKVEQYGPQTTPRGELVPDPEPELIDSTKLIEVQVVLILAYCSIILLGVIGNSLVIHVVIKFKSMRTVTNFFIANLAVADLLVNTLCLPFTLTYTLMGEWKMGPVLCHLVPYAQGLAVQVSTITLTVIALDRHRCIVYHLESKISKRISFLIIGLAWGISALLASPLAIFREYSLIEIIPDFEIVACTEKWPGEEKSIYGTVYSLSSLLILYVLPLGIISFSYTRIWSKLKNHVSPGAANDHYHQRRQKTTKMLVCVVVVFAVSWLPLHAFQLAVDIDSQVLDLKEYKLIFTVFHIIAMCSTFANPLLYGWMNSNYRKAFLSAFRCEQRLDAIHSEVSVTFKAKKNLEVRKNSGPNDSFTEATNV
NPY-Y2 PAM-ag: NPY-Y2 potentiators or agonists, primary screen, cell-based; Neuropeptide Y receptor type 2 (Homo sapiens), P49146; 220,000 compounds, 0.45% hits; activation, % at 3.6 µM; cells expressing NPY-Y2, potentiator/agonist read-out; AID 1359, 2008; in the data active = activation above about 27%;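 note: cells stimulated with NPY near EC25 plus isoproterenol at EC100; 0% = vehicle plus submaximal agonist and 100% = vehicle plus saturating agonist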
Calpain2 inh: inhibitors of pig calpain II, primary screen, biochemical, fluorogenic peptide substrate, 1536-well. purified calpain II, 30 min. inhibition, % at 16 µM. 220,000 compounds, 0.37% hits. AID 1236, 2008;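 active = inhibition above about 50%, limit read from the data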
The depositor's hits bear a star; nt = not tested or not shown; ! = not active in a repeat.

SMILES	NPY Y1 blocker	TbHK1 inh	NPY1 pot ag	NPY-Y2 antag	NPY-Y2 PAM-ag	Calpain2 inh
COc1ccc(NC(=O)c2cccnc2SC)cc1OC	-2.4	-1.8	5.4	nt	9.5	4.7
CCc1c(C)nc(SCc2ccccn2)[nH]c1=O	2.5	2.7	-17.4	nt	-14.7	-7.0
Cc1nnc2sc(SCC(=O)Nc3cccc(Cl)c3)nn2c1=O	4.1	-11.2	17.6	nt	-9.4	3.2
CN1CCN(c2nc(-c3ccco3)cc(C(F)(F)F)n2)CC1	14.7	-10.8	-18.9	6.8	-14.9	-38.2
O=C(Nc1ccc(Cl)cc1)Nc1ccc2c(c1)N1CCN=C1S2	-17.7	-5.5	35.1*	-7.4	30.4	-24.2
CN(C)C(=O)CSc1nc(-c2ccccc2)nc2c1CCCC2	5.7	49.3	-25.2	6.2	0.3	-15.4
O=C(Oc1ccc(Cl)c2cccnc12)C12CC3CC(CC(C3)C1)C2	4.6	0.0	-8.7	5.9	8.3	56.3*
CCc1oc2ccccc2c1C(=O)c1cc(Br)c(O)c(Br)c1	9.8	-7.4	-13.5	12.4	-4.5	55.4*!
CCN(Cc1ccccc1)c1ccc(N=Nc2nn(C)c(C)c2[N+](=O)[O-])cc1	-11.1	-16.2	58.0*	-5.2	40.7*	29.9
CC(C)N(Cc1nc(-c2ccccc2)no1)C(=O)CCCN1C(=O)c2ccccc2C1=O	1.4	-9.0	-11.6	7.4	-11.8	64.4*
CN(C)C(CNC(C(=O)Nc1ccc([N+](=O)[O-])cc1Br)c1ccccc1)c1ccccc1 (configuration not stated)	12.1	-5.7	-0.1	nt	-0.8	53.0*
Clc1ccccc1-c1nnc2sc(-c3cccs3)nn12	-3.3	-4.1	15.4	4.0	4.4	51.7*
OCC1CCCN(C(=S)Nc2ccc(Nc3ccccc3)cc2)C1 (configuration not stated)	-5.2	1.4	14.5	nt	-2.7	24.3
Cc1c([N+](=O)[O-])nnn1-c1cc(Cl)cc(Cl)c1	-6.0	-2.5	18.6	nt	1.1	2.3
O=S(=O)(Nc1ccc(-c2csc(-c3ccccc3)n2)cc1)c1ccc(F)cc1	-3.1	7.4	-1.1	3.5	-18.6	55.5*
CCOC(=O)c1ccc(NC(=O)CN2C(=O)CSC(C)C2=O)cc1 (configuration not stated)	-1.1	1.6	14.7	0.8	14.1	3.1
O=C(C(Sc1ccccc1)c1ccccc1)N1CCN(c2ccccc2F)CC1 (configuration not stated)	35.7*	0.3	-10.2	20.0*	-10.4	35.0
CCn1nc(C(=O)OCC(=O)c2c[nH]c3ccccc23)c2ccccc2c1=O	1.5	-3.0	3.7	3.5	1.9	55.9*
Cc1ccc(-c2[nH]ncc2/C=N/n2c(COc3ccccc3C)nc3ccccc3c2=O)cc1	-0.2	9.7	-20.2	-0.7	-2.4	61.3*
O=C(CCCOc1ccccc1)Nc1ccc(Br)cc1	22.2*	-1.2	-20.6	5.0	-33.0	nt
COC(=O)c1ccccc1NC(=O)c1cccc(NC(=O)C(C)C)c1	-0.1	-1.4	-22.5	nt	-5.0	34.1
Cc1ccc(OCCn2c(NC(=O)c3ccco3)nc3ccccc32)cc1	8.9	2.6	-2.5	20.2*	6.0	-129.0
Nc1c(Cl)cc2c(c1Oc1ccccc1)C(=O)c1ccccc1C2=O	5.9	0.3	-19.2	2.8	-14.8	52.8*
CN(C)CCNC(=O)c1ccc2c(c1)N(Cc1ccc(F)cc1)CCS2	-7.5	1.1	74.7*	4.8	65.3*	-497.7
O=C(COc1ccccc1C(=O)NCc1ccccn1)Nc1ccc(Br)cc1	-5.2	-0.4	-12.9	nt	-11.9	2.3
SMILES	NPY Y1 blocker	TbHK1 inh	NPY1 pot ag	NPY-Y2 antag	NPY-Y2 PAM-ag	Calpain2 inh
CN(c1ccc(C(=O)NCCSCc2ccc(Cl)cc2)cc1)S(=O)(=O)c1ccccc1	7.6	5.7	-22.6	11.0	10.2	20.2
COc1ccc(/C=C/C(=O)NC(=S)Nc2cc3oc4ccccc4c3cc2OC)cc1	3.7	-11.5	0.1	0.5	-4.3	62.4*
CN(C)CC1CCCCC1OC(=O)c1ccc(Br)cc1 (configuration not stated)	14.4	4.8	-10.7	nt	-9.3	-30.4
COc1ccccc1NC(=O)CSc1nc2c(sc3ccccc32)c(=O)n1CCN(C)C	6.3	-19.1	-0.4	nt	-7.7	-101.4
CSc1cccc(NC(=S)Nc2cc(C)ccc2C)c1	nt	-10.3	-9.7	nt	-9.5	-9.8
O=C(c1ccco1)N1N=C(c2ccccc2)CC1c1ccc2nccnc2c1 (configuration not stated)	nt	-18.1	-13.2	nt	-3.8	-13.7
CC1=CCC2C(=O)N(c3ccc(C)cc3)C(=O)C2C1 (configuration not stated)	1.0	2.8	-32.7	2.2	-28.8	12.7
Cc1ccc(NC(=O)Cc2ccc3c(c2)OCCO3)cc1S(=O)(=O)N1CCCCC1	nt	-6.0	-3.6	nt	-7.5	37.9
CCC(=Cc1ccc(CC)cn1)CC	nt	-4.0	1.5	nt	15.2	10.0
c1ccc2c(Nc3ccc4c(c3)OCCO4)c3c(nc2c1)CCC3	6.7	-9.6	9.2	nt	3.1	21.6
O=c1c(C(c2ccccc2)c2c(O)sc3ccccc3c2=O)c(O)sc2ccccc12	1.6	5.1	20.2	2.3	-2.0	51.5*
COc1ccccc1NC(=O)/C(=C/c1cccs1)NC(=O)c1ccco1	nt	-43.1	8.9	nt	7.9	54.9*
CCCCCCCCCCCCCCCCn1cc[n+](C)c1	3.3	20.7	48.6	nt	37.2	54.0*!
CS(=O)(=O)NCCSc1cc(C(F)(F)F)nc2ccccc12	nt	-14.6	-19.7	nt	9.8	5.5
C[C@H]1O[C@@H](O[C@H]2[C@@H](O)C[C@H](O[C@H]3[C@@H](O)C[C@H](O[C@H]4CC[C@@]5(C)[C@H](CC[C@@H]6[C@@H]5C[C@@H](O)[C@]5(C)[C@@H](C7=CC(=O)OC7)CC[C@]65O)C4)O[C@@H]3C)O[C@@H]2C)C[C@H](O)[C@@H]1O	49.0*	-1.1	-87.7	53.4*	-22.4	-18.4
CCN(CC(=O)NC(C)(C)C)C(=O)c1ccc2c(c1)S(=O)(=O)c1ccccc1C2=O	4.1	-1.8	1.4	nt	-6.5	7.9
O=C(Nc1nc2ccccc2n1CCOc1ccc(Cl)cc1)c1ccco1	24.1*	-9.0	-101.7	31.4*	-90.5	4.7
